This note sets out measurements from ChEMBL document CHEMBL2146360, “Selection, synthesis, and anti-inflammatory evaluation of the arylidene malonate derivatives as TLR4 signaling inhibitors” (Bioorg Med Chem, 2012).

As a reminder, the IC50 is the concentration needed to halve the response being measured.

What all share (type): cell-based
The target of data set [1] is T1, Toll-like receptor 4 (Mus musculus, UniProt Q9QUK6).
T1 sequence (Q9QUK6 whole entry): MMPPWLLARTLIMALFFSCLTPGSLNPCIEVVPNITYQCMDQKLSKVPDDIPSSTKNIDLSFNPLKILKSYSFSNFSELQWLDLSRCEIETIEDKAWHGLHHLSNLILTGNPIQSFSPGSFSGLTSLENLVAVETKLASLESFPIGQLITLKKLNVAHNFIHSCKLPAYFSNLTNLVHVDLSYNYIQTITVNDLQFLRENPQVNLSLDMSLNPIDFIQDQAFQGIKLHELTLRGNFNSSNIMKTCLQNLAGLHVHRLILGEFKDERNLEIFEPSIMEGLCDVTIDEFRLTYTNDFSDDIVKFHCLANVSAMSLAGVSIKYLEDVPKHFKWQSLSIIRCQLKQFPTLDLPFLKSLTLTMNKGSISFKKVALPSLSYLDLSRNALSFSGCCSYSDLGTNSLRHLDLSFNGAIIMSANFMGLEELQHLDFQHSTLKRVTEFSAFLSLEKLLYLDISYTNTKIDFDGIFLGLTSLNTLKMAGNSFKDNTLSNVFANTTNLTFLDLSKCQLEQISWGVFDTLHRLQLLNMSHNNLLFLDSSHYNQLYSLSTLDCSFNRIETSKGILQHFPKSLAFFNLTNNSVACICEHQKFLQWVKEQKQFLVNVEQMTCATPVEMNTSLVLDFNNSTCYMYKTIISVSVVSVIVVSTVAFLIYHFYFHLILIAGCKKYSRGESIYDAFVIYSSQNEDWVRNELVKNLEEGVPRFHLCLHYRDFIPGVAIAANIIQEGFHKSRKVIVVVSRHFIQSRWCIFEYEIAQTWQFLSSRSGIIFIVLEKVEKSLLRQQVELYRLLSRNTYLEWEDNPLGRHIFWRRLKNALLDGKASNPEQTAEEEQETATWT
Nature of the data set: Inhibition of TLR4 in LPS-stimulated mouse RAW264.7 cells assessed as reduction of NO production after 24 hrs. The gist of the method:
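RAW 264.7 cells at 7.5×10^4/well were incubated 24 h, moved to fresh RPMI 1640, treated with vehicle or compound, and stimulated with LPS 20 ng/mL for 24 h. Nitrite in the medium was reacted with 2,3-diaminonaphthalene (0.05 mg/mL in 0.62 M HCl) for 15 min in the dark, NaOH was added, and […] was read at 450 nm.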

Data set [2] concerns the target T2, Toll-like receptor 4 (Mus musculus) (UniProt Q9QUK6).
T2 sequence (whole entry): T1 sequence (Q9QUK6 whole entry)
Nature of the data set: Inhibition of TLR4 in LPS-stimulated mouse RAW264.7 cells assessed as reduction of TNFalpha production at 3 to 10 uM after 24 hrs by ELISA. The gist of the method:
(§1)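 RAW 264.7 cells (5×10^5/well, 6-well plates) were treated with or without LPS and then with compound for 24 h. Culture supernatant was harvested and clarified, and TNF-α was measured by ELISA.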
(ELISA stands for enzyme-linked immunosorbent assay.)

In data set [3] the target is T2, Toll-like receptor 4 (Mus musculus). Nature of the data set: Inhibition of TLR4 in LPS-stimulated mouse BV2 cells assessed as reduction of NF-kappaB activation up to 10 uM after 24 hrs by Dual-GLO luciferase assay. To be noted: BV-2. In a few lines: (§2)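 BV-2 cells stably carrying an NF-κB dual-luciferase reporter were kept in DMEM/10% FBS with puromycin (3 μg/mL) and seeded at 1×10^4/well. After 24 h the medium was switched to Opti-MEM/0.5% FBS. Compound was added, followed by LPS 200 ng/mL for 24 h. Read-out was the Firefly/Renilla luciferase ratio (Dual-Glo).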

For data set [4] the target is unchanged. Nature of the data set: Inhibition of TLR4 in LPS-stimulated mouse RAW264.7 cells assessed as reduction of IL1-beta production at 3 to 10 uM after 24 hrs by ELISA. The gist of the method:
(§3)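 RAW 264.7 cells (5×10^5/well, 6-well plates) were treated with or without LPS and then with compound for 24 h. Cells were lysed and IL-1β was measured in the lysate by ELISA, normalized to total protein.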

Data set [5] has the same target. As to the kind of experiment: (§4) Inhibition of TLR4 in LPS-stimulated mouse RAW264.7 cells assessed as reduction of TNFalpha production after 24 hrs by ELISA. In a few lines: as §1
Data set [6] deals with T1, Toll-like receptor 4. The description is as §4. The gist of the method:
as §1

The target of data set [7] is T2, Toll-like receptor 4 (Mus musculus). Nature of the data set: Inhibition of TLR4 in LPS-stimulated mouse BV2 cells assessed as reduction of NF-kappaB activation after 24 hrs by Dual-GLO luciferase assay. To be noted: BV-2. In a few lines:
as §2

The test system of data set [8] is RAW264.7. As to the kind of experiment: Cytotoxicity against mouse RAW264.7 cells assessed as cell viability up to 10 uM after 24 hrs by WST-1 assay. The conditions noted are these: raw264.7, 24 h. The gist of the method:
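WST-1 viability assay: RAW 264.7 cells at 2×10^4 cells/well, cultured 24 h at 37°C, then moved to serum-free medium and treated with vehicle or compound (10 mM DMSO stocks) for 24 h. WST-1 reagent added for 30 min at 37°C; absorbance read at 490 nm.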
On the technique in general: Tetrazolium assays rely on reduction of a dye to a coloured formazan, in cell work by metabolically active cells.

Data set [9] deals with T2, Toll-like receptor 4 (Mus musculus). As to the kind of experiment: (§5) Inhibition of TLR4 in LPS-stimulated mouse RAW264.7 cells assessed as reduction of IL1-beta production after 24 hrs by ELISA. The gist of the method: as §3
Data set [10] deals with T1, Toll-like receptor 4. The data set is described as §5. In a few lines: as §3
Data set [11] has as its target Toll-like receptor 1/2 (Mus musculus) (UniProt Q9QUN7+Q9EPQ1). As to the kind of experiment: Inhibition of TLR1/TLR2 in Pam3CSK4-stimulated mouse RAW264.7 cells at 0.6 uM after 24 hrs. The gist of the method:
(§6)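 RAW 264.7 cells were stimulated with the TLR-selective ligand named in the line, in the presence or absence of compound (0.6 μM). NO was then measured by the nitrite protocol: 7.5×10^4 cells/well, RPMI 1640, 24 h. 2,3-diaminonaphthalene was added, then NaOH, and […] read at 450 nm. Mean ±SD of 3 experiments, each run in triplicate.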

The target of data set [12] is TLR7 and TLR8 (Mus musculus) (UniProt P58681+P58682). As to the kind of experiment: Inhibition of TLR7/TLR8 in R848-stimulated mouse RAW264.7 cells at 0.6 uM after 24 hrs. The gist of the method:
as §6

Data set [13] addresses T3, Toll-like receptor 3 (Mus musculus) (UniProt Q99MB1).
T3 sequence (whole entry): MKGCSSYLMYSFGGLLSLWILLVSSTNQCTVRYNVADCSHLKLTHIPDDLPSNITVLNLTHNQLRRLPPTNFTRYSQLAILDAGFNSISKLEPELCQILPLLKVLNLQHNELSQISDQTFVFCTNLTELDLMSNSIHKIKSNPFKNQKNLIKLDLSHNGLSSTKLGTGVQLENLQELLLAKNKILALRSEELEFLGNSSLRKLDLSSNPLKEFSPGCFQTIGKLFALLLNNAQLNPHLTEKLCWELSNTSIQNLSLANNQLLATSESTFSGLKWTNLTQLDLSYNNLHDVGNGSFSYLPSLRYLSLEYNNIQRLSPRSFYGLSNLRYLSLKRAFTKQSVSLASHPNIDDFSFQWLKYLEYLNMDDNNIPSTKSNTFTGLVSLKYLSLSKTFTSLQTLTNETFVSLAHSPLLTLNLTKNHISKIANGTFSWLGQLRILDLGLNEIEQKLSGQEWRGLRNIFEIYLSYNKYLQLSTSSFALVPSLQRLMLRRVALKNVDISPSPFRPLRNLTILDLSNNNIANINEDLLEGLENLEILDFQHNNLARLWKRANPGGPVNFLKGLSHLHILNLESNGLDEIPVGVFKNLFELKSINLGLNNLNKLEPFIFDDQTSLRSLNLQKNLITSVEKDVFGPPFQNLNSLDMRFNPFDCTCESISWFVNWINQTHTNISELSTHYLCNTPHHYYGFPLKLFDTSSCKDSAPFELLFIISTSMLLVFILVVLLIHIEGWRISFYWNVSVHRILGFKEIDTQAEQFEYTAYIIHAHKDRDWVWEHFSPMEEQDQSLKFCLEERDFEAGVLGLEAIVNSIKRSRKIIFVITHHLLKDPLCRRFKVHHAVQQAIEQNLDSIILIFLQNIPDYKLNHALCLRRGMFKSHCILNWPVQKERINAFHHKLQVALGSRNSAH
As to the kind of experiment: Inhibition of TLR3 in poly(I:C)-stimulated mouse RAW264.7 cells at 0.6 uM after 24 hrs. In a few lines:
as §6

The target in data set [14] is TLR2/TLR6 (Mus musculus) (UniProt Q9QUN7+Q9EPW9). Nature of the data set: Inhibition of TLR2/TLR6 in FSL1-stimulated mouse RAW264.7 cells at 0.6 uM after 24 hrs. The gist of the method:
as §6

The source made the active and inactive calls. The rule behind the calls is not given here. A value given as a limit tells only on which side of the number the result lay.

TLR7 and TLR8 (Mus musculus), sequence (P58681 whole entry, looked up): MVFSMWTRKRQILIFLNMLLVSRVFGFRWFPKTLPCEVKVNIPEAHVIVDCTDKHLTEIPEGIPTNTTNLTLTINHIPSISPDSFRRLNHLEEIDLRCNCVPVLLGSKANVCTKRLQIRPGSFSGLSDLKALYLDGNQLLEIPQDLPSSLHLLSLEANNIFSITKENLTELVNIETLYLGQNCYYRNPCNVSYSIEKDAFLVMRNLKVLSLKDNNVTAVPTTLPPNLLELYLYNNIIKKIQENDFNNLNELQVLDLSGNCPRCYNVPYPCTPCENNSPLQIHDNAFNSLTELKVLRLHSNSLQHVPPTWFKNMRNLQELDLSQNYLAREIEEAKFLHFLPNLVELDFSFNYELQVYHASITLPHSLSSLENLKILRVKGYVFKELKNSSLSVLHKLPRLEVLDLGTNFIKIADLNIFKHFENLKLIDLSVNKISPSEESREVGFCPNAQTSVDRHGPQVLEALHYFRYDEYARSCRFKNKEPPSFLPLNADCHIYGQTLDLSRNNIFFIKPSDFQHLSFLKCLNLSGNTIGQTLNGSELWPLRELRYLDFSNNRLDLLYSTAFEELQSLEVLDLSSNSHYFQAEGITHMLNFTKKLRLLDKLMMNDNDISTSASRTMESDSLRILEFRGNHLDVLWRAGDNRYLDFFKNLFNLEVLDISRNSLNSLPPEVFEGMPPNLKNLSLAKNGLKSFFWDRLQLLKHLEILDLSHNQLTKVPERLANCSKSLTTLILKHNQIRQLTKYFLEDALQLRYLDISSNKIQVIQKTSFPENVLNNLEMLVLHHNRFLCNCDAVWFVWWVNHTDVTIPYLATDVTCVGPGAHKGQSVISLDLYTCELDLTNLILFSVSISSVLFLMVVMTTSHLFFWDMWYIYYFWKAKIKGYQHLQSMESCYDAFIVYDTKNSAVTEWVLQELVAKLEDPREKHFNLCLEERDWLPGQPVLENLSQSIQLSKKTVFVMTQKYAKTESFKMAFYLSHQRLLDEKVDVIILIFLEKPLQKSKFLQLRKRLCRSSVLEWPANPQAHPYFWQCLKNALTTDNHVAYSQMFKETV
TLR7 and TLR8 (Mus musculus), sequence (P58682 whole entry, looked up): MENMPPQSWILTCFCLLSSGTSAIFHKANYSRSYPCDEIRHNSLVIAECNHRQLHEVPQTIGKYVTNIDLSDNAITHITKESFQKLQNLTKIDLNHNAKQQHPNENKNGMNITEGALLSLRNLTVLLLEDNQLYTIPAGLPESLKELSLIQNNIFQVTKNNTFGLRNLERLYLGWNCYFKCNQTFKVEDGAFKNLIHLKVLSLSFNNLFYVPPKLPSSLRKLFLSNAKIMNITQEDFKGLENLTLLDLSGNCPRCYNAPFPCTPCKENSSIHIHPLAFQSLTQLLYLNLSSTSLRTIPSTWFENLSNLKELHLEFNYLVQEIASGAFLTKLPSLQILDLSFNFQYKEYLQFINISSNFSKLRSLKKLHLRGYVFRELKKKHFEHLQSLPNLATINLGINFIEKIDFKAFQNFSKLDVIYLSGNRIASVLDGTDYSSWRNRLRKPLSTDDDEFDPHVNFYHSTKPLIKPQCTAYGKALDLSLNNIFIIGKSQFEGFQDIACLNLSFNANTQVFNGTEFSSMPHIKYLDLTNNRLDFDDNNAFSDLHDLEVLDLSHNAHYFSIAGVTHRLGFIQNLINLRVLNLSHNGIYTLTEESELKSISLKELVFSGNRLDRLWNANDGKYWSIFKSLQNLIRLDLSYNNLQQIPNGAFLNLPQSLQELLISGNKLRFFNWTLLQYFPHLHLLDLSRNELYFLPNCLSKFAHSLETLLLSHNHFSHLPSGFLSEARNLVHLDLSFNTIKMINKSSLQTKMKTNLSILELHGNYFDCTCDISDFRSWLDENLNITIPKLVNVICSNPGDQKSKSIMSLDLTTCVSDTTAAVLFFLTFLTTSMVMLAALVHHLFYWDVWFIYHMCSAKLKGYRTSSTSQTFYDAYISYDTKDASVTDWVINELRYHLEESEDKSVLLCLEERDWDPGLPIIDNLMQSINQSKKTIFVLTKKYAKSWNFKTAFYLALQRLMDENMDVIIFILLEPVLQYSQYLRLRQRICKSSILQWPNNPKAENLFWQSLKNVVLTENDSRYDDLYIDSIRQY

For `COC(=O)C(=CC1CCCCC1)C(=O)OC`, the IC50 in [1] worked out at 78200 nM.

As to `COC(=O)C(=Cc1ccc(OC)cc1OC)C(=O)OC`, the IC50 in data set [1] is 820 nM.

Consider `COC(=O)C(=Cc1ccc([N+](=O)[O-])cc1)C(=O)OC`, for which, in data set [1], the half-maximal inhibitory concentration (IC50) stood at 820 nM.

For the compound `COC(=O)/C=C/c1ccccc1[N+](=O)[O-]`, in [1], the IC50 came to 4530 nM.

Consider `COC(=O)C(=Cc1ccccc1Cl)C(=O)OC`, for which, in data set [1], the IC50 was determined as 820 nM.

`COC(=O)C(=Cc1ccc(F)cc1)C(=O)OC`: the IC50 in data set [1] worked out at 710 nM.

As to `COC(=O)C(=Cc1cccc([N+](=O)[O-])c1)C(=O)OC`, the IC50 in data set [1] was found to be 2130 nM.

For the compound `COc1cc(/C=C/C(=O)CC(=O)/C=C/c2ccc(O)c(OC)c2)ccc1O` [CURCUMIN], the IC50 in [1] is 6000 nM.

On to `COC(=O)C(=Cc1ccc(N(C)C)cc1)C(=O)OC`, for which, in [1], the IC50 turned out to be 3110 nM.

For `COC(=O)C(=Cc1ccccc1F)C(=O)OC`, the IC50 in data set [1] was 330 nM.

With `COC(=O)C(Cc1ccccc1[N+](=O)[O-])C(=O)OC`, the IC50 in [1] is above 100000 nM. The inhibition entry in data set [2], in data set [3] and in data set [4] was “inactive” each time.

In the case of `COC(=O)C(=Cc1cccc(F)c1)C(=O)OC`, the IC50 in [1] came out at 2530 nM.

Consider `COC(=O)C(=Cc1ccccc1OC)C(=O)OC`, for which the IC50 in data set [1] came to 740 nM.

Take `COC(=O)C(=Cc1ccccc1[N+](=O)[O-])C(=O)OC`: the inhibition result in [5], in data set [7] and in data set [9] was “Dose-dependent effect” each time. Further, the IC50 in [6] stood at 1540 nM; in [7], 5920 nM; in data set [1] it was 310 nM; in data set [10], 420 nM. In addition, the Activity entry in data set [8] is “Non-toxic”. Also, the inhibition entry in data set [11], in data set [12] and in data set [13] was “inactive” in each case. The inhibition entry in data set [14] is “Active”.

In the case of `COC(=O)C(=Cc1ccc(Cl)cc1)C(=O)OC`, in [1], the IC50 is 1540 nM.

For `COC(=O)C(=Cc1ccccc1)C(=O)OC`, the IC50 in data set [1] worked out at 820 nM.

With `O=C(O)C(=Cc1ccccc1[N+](=O)[O-])C(=O)O`, the IC50 in data set [1] was 520 nM.

On to `COC(=O)C(=Cc1cccc(OC)c1)C(=O)OC`, for which the IC50 in data set [1] worked out at 3720 nM.

Consider `O=C(O)C(=Cc1ccccc1)C(=O)O`, for which, in data set [1], the IC50 was 930 nM.

For `O=C(O)C(=Cc1ccccc1F)C(=O)O`, the IC50 in data set [1] was 410 nM.

In the case of `COc1ccc(C=C(C(=O)O)C(=O)O)cc1`, the IC50 in [1] was determined as 1440 nM.

Turning to `COC(=O)C(=Cc1ccc(OC)cc1)C(=O)OC`, in data set [1], the IC50 was 1240 nM.

Consider `COC(=O)C(=Cc1ccc(F)cc1F)C(=O)OC`, for which the IC50 in data set [1] was found to be 420 nM.

Turning to `COC(=O)C(=Cc1ccc(C(=O)OC)cc1)C(=O)OC`, in data set [1], the IC50 amounted to 1330 nM.
